Target: D(3) dopamine receptor (Homo sapiens, UniProt P35462)
Sequence (P35462 whole entry): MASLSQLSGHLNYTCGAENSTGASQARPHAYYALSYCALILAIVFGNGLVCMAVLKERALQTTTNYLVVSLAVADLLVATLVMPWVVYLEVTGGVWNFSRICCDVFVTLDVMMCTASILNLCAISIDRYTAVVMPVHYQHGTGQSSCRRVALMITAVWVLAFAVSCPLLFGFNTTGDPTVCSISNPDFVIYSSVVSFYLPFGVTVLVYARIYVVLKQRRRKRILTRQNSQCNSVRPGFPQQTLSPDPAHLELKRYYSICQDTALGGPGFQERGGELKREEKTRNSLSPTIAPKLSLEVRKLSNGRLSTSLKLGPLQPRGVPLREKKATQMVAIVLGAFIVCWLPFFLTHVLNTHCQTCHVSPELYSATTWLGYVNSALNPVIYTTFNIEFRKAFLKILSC
Test: Competitive inhibition of [3H]spiperone binding to the human dopamine receptor D3 expressed in CHO cells, expressed as 10log Ki
Assay type: cell-based
How it was run: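 Displacement of [3H]spiperone from human dopamine D3 receptors expressed in CHO K1 cells. Four to six test concentrations, each run in triplicate. IC50 from nonlinear regression, converted to Ki (nM) by Cheng–Prusoff, then reported as 10log Ki.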
`COc1c(C(=O)NCCN2CCN(c3ccc(F)cc3F)CC2)cc(Br)c2ccccc12` showed a Ki of 0.2 µM.
Compound `COc1c(C(=O)NCCN2CCN(c3ccccc3C#N)CC2)cc(Br)c2ccccc12` has a Ki of 0.0501 µM.
With `COc1c(C(=O)NCCN2CCN(c3ccccn3)CC2)cc(Br)c2ccccc12` the Ki was 0.0794 µM.
For `CCOc1c(C(=O)NCCN2CCN(c3ccccc3OC)CC2)cc(Br)c2ccccc12`, the Ki was 0.0794 µM.
`COc1c(C(=O)NCCN2CCN(c3ccccc3)CC2)cc(Cl)c2ccccc12` gave a Ki of 0.0501 µM.
`COc1c(C(=O)NCCN2CC=C(c3ccccc3)CC2)cc(Br)c2ccccc12` showed a Ki of 0.02 µM.
Work on `COc1ccc(Br)cc1C(=O)NCCN1CCN(c2ccccc2)CC1` yielded a Ki of 0.316 µM.
`COc1c(C(=O)NCCN2CCN(c3cccc(C(F)(F)F)c3)CC2)cc(Br)c2ccccc12` gave a Ki of 0.251 µM.
`COc1c(C(=O)NCCN2CCN(c3ccc(C)cc3)CC2)cc(Br)c2ccccc12` gave a Ki of 0.251 µM.
`COc1c(C(=O)NCCN2CCN(c3cccc(Cl)c3Cl)CC2)cc(Cl)c2ccccc12` gave a Ki of 0.0398 µM.
In the case of `COc1c(C(=O)NCCN2CCC(c3ccccc3)CC2)cc(Br)c2ccccc12`, the Ki is reported as 0.0794 µM.
Compound `COc1ccccc1N1CCN(CCNC(=O)c2cc(Br)c3ccccc3c2OC)CC1` has a Ki of 0.0794 µM.
`COc1ccc(Br)c(O)c1C(=O)NCCN1CCN(c2ccccc2)CC1` gave a Ki of 0.398 µM.
Compound `COc1c(C(=O)NCCN2CCN(c3ccccc3)CC2)cc2ccccc2c1Br` has a Ki of 0.316 µM.
For `CCOc1c(C(=O)NCCN2CCN(c3cccc(C(F)(F)F)c3)CC2)cc(Br)c2ccccc12`, the Ki was 0.126 µM.
Compound `COc1c(C(=O)NCCN2CCN(c3ccccc3Cl)CC2)cc(Br)c2ccccc12` has a Ki of 0.0398 µM.
In the case of `CCOc1c(C(=O)NCCN2CCN(c3ccccc3)CC2)cc(Br)c2ccccc12`, the Ki is reported as 0.251 µM.
Compound `COc1c(C(=O)NCCN2CCN(c3cccc(C)c3)CC2)cc(Br)c2ccccc12` has a Ki of 0.316 µM.
In the case of `COc1c(C(=O)NCCN2CCN(c3ccc(Cl)cc3Cl)CC2)cc(Br)c2ccccc12`, the Ki is reported as 0.1 µM.
Compound `CCc1cc(Cl)c(O)c(C(=O)NCCN2CCN(c3ccccc3)CC2)c1OC` has a Ki of 1.58 µM.
For `COc1c(C(=O)NCCN2CCN(c3ccccc3C)CC2)cc(Br)c2ccccc12`, the Ki was 0.0631 µM.
With `COc1c(Cl)cc(Cl)c(O)c1C(=O)NCCN1CCN(c2cccc(Cl)c2Cl)CC1` the Ki was 0.501 µM.
With `COc1c(C(=O)NCCN2CCN(c3ccc(Cl)c(Cl)c3)CC2)cc(Br)c2ccccc12` the Ki was 0.2 µM.
For `COc1c(Cl)cc(Cl)c(O)c1C(=O)NCCN1CCN(c2ccccc2)CC1`, the Ki was 1 µM.
`COc1c(C(=O)NCCN2CCN(c3ccccc3)CC2)cc(Br)c2ccccc12` gave a Ki of 0.0251 µM.
`CCOc1c(C(=O)NCCN2CCN(c3ccccn3)CC2)cc(Br)c2ccccc12` gave a Ki of 0.0794 µM.
With `COc1c(C(=O)NCCN2CCN(c3ccc4ccccc4n3)CC2)cc(Br)c2ccccc12` the Ki was 0.251 µM.
For `COc1c(C(=O)NCCN2CCN(c3cccc(Cl)c3C)CC2)cc(Br)c2ccccc12`, the Ki was 0.0501 µM.

Target: not listed separately
Test: Competitive inhibition of [3H]spiperone binding to the human dopamine receptor D3 expressed in CHO cells, expressed as 10log Ki
For `COc1c(C(=O)NCCN2CCN(c3cccc(Cl)c3)CC2)cc(Br)c2ccccc12`, the “Log Ki(nM)” value was 1.6.

— ChEMBL document CHEMBL1129965, “GRID/GOLPE 3D quantitative structure-activity relationship study on a set of benzamides and naphthamides, with affinity for the dopamine D3 receptor subtype” (J Med Chem, 1997)
